The text below walks through data of ChEMBL document CHEMBL4229515, “A novel synthesis of 2-arylbenzimidazoles in molecular sieves-MeOH system and their antitubercular activity” (Bioorg Med Chem, 2018).

Data set [1] relates to Mus musculus. Kind of data set: Acute toxicity in Swiss albino mouse assessed as effect on triglyceride levels at 300 mg/kg, po after 7 days (reference value: 45.21 +/- 2.95 mg/dL). In kind it is organism-based. As to conditions: in vivo, 168 h.
Data set [2] in a line: Lipophilicity, log P of the compound. Type of data set: physicochemical. The settings on record: octanol/water; read-out: logP.
Data set [3] relates to Mus musculus. The data set is described as follows: Acute toxicity in Swiss albino mouse assessed as effect on MDA levels per mg of tissue protein at 50 mg/kg, po after 7 days (reference value: 0.24 +/- 0.05 nmol). In kind it is organism-based. The settings on record: in vivo, 168 h.
For data set [4], the system named is Mus musculus. Kind of data set: Acute toxicity in Swiss albino mouse assessed as effect on absolute liver weight at 5 to 1000 mg/kg, po after 7 days. Type of data set: organism-based. As to conditions: in vivo, 168 h. The method in brief: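 Single acute oral dose of 5, 50, 300 or 1000 mg/kg body weight, with an untreated control group; n=6 mice per group. Animals observed for 7 days for morbidity, mortality, behaviour and body weight. At the end, blood and serum were analysed, and organs were examined grossly with absolute and relative weights. Data are mean±SE; P<0.05 was taken as significant versus control and the lower-dose groups.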

Data set [5] deals with Mus musculus. The data set is described as follows: Acute toxicity in Swiss albino mouse assessed as effect on ALKP levels at 50 mg/kg, po after 7 days (reference value: 219.20 +/- 5.9 U/L). As to conditions: in vivo, 168 h. In kind it is organism-based.

As usually defined, the logP is the decadic logarithm of the partition coefficient of the neutral form, usually between octanol and water. For the compound `COc1ccc2c(c1)nc(-c1ccccc1OC)n2Cc1ccccc1OC`, the Activity is 43.04 mg/dL in the data set with Mus musculus [1], 0.32 nmol in the data set on Mus musculus [3], “Non-Toxic” with Mus musculus [4] and 171.7 U/L in the data set on Mus musculus [5]. For the same compound, in data set [2], the lipophilicity (logP) was 4.45.
